Source: PubChem BioAssay (several laboratories)
A selection: hits, their analogues and other compounds. The true share with any hit is near 1.9%.
VIM-2 inhibitor: inhibitors of Pseudomonas aeruginosa VIM-2 metallo-beta-lactamase; purified VIM-2, nitrocefin hydrolysis, epi-absorbance fluorescence; 0.89% of 290,000 active; inhibition, % at 5.6 µM; AID 1527;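 active means inhibition above the mean of all tested compounds plus 3 SD, cutoff set per screening run, cut at about 7.5% in these data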;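 further: red hydrolysis product quenches plate fluorescence so inhibitors raise well fluorescence; 0% = enzyme with DMSO and 100% = DMSO without enzyme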
SUMO HTRF inh: blocks human SUMOylation mediated by UBC9. P63279. HTRF SUMOylation assay, SAE1/SAE2 + UBC9, in vitro. inhibition, % at 35 µM. 0.36% of 290,000 active; in the data active means inhibition above about 50%, passing the limit was not always enough
Target sequence (P63279 whole entry, looked up): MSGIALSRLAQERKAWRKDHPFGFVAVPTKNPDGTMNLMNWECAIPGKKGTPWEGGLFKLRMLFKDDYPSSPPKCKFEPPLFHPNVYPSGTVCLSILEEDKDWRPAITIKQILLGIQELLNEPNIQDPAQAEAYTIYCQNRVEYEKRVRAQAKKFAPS
Fh CTSL1 inh: cathepsin L1 inhibition, PFM18AAP counter-screen | inhibition, % at 5.96 µM | 0.49% of 300,000 active | recombinant F. hepatica cathepsin L1, Z-Leu-Arg-MCA fluorescence | AID 1906;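 active means inhibition above the mean of all tested compounds plus 3 SD, set per screening campaign, cut at about 17% in these data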;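 further: 0% = plate median of test compound wells and 100% = 1 µM Z-Phe-Ala-diazomethylketone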
pCIP destab: lowers stability of the mouse p/CIP coactivator protein | Q05BA5 | F442A p/CIP-EGFP cells, EGFP fluorescence, 16 h | decrease of EGFP signal, % at 10 µM | 0.01% of 290,000 active;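 active means EGFP signal decrease of at least 30% at 10 µM or well 3 SD below plate mean, unless failing retest; inactive means the rest, including hits failing retest or dose response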
IMP-1 inh: blocks Pseudomonas aeruginosa IMP-1 metallo-beta-lactamase | purified IMP-1, nitrocefin hydrolysis, epi-absorbance fluorescence | inhibition, % at 5.6 µM | 0.45% of 290,000 active | AID 1556;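 active means inhibition above the mean plus 3 SD of all compounds in the same screening run, cut at about 4.5% in these data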;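 further: 0% = IMP-1 with DMSO and 100% = DMSO wells lacking enzyme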
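System: Purified recombinant IMP-1 metallo-beta-lactamase enzyme | Measured by: Fluorescence quenching readout, ex 480/em 530 nm | Replication: Singlicate | Incubation: 15 min preincubation plus 25 min reaction at 25 °C | Evaluation: Percent inhibition from optical density relative to buffer-blank wells | Benchmarks: DMSO with and without IMP-1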
T cell modulator: T cell immune modulators affecting CD8 T cell-vesicle binding; 2C CD8+ T cell-vesicle binding, flow cytometry; active compounds read low; 0.068% of 330,000 active; response (vesicle binding), % at 7 µM; AID 2052;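 active means response, share of CD8 T cells binding vesicles, and their 90th percentile fluorescence all below set limits, cut at about 80% in these data, passing the limit was not always enough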;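 further: values below 100% mean blocked vesicle binding to the CD8+ T cells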
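Assay system – 2C mouse CD8+ T cells · Also added – QL9-loaded Drosophila micro-vesicles · Timing – Cell–vesicle co-incubation 1.5 h at 37 °C, staining 20 min on ice · Signal – flow cytometry of vesicle-bound cells · Measure – percent CD8+ FL2 mean versus row control · Controls – Peptide-free naked vesicles (low) and QL9 vesicles with 0.7% DMSO vehicle (high)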
The depositor's hits bear a star; · = no result shown.

SMILES	VIM-2 inhibitor	SUMO HTRF inh	Fh CTSL1 inh	pCIP destab	IMP-1 inh	T cell modulator
CC1=CC(C)[C@H](/C=N/n2c(=O)[nH]c3c([nH]c4ccc(C)cc43)c2=O)C(C)C1 (stereo not given in full)	-2.0	-2.9	0.8	1.1	-2.8	325.0
O=C(O)c1cccc(Nc2nc(-c3cc4ccccc4oc3=O)cs2)c1	0.9	8.5	·	-3.7	6.2*	149.3
COc1cc(C(=O)Nc2c(C)cc(C)cc2C)c([N+](=O)[O-])cc1OC	-2.8	6.5	21.8*	-3.0	-3.0	164.5
COc1ccc(C)cc1NS(=O)(=O)c1ccc(Cl)nc1	·	·	·	·	·	484.6
C=CC[N+](C)(C)CCN1C(=O)C2C(c3ccccc3)C=CC(c3ccccc3)C2C1=O (stereo not given)	2.4	-2.0	-1.3	-3.6	2.6	39.2
CCCCCc1cc(=O)oc2c(C(CCN3CCCC3)c3ccc(N(C)C)cc3)c(OC)cc(OC)c12 (stereo not given)	·	-1.5	2.3	3.1	·	238.8
NC(=O)c1ccc(Cl)c2ccccc12	-0.9	22.4	1.6	-9.8	14.9*	448.1
COCCn1c(C)cc(C(=O)CSc2cc(C)c3ccccc3n2)c1C	-0.5	4.1	0.8	0.0	5.7*	112.6
O=C(N/N=C/c1cc(Cl)cc([N+](=O)[O-])c1O)c1cc(-c2ccccn2)nc2ccccc12	-2.9	86.6*	4.2	-8.4	-2.5	730.2
CC(C)[C@H](NC(=O)c1ccccc1)C(=O)OCC(=O)Nc1ccc(S(=O)(=O)N2CCOCC2)cc1	·	·	·	·	·	333.5
CCN1CCN(c2ccc(S(=O)(=O)N3CCCCC3)cc2NC(=O)c2cccc(C)c2[N+](=O)[O-])CC1	·	·	4.6	·	·	48.9*
CN(C)c1ccc(/C=N/NC(=O)c2ccc3nc[nH]c3c2)cc1	-3.3	13.1	20.9*	-5.9	-3.8	924.0
COC(=S)N/C(=N\S(=O)(=O)c1ccc(Cl)cc1)c1ccccc1	-1.1	0.5	-2.9	-12.0	-1.9	558.7
O=c1[nH]c(Nc2ccccc2)cc2ccccc12	-2.6	84.5*	104.6*	-5.2	-2.7	229.8
CCOC(=O)COc1nc(OC)nc(N2CCOCC2)n1	-1.0	21.4	11.5	-14.2	-3.4	482.3
CC(C)(C)[C@@H]1CCC(=O)N(CC[C@H](Sc2ccc(Br)cc2)c2ccccc2)CC1	·	·	·	·	·	685.7
CCN1C(=O)[C@@H]2[C@H](C1=O)[C@@H]1C(=O)Nc3ccccc3C(=O)N1[C@@H]2c1ccc(OC)cc1	·	·	-1.5	·	·	276.4
O=C(N/N=C/c1ccc(O)cc1O)C(=O)N/N=C/c1ccc(O)cc1O	1.0	95.4*	7.8	3.6	-2.3	253.5
CC(C)(C)OC(=O)N[C@@H](Cc1ccccc1)c1nnc(S(=O)(=O)Cc2cccc(F)c2)o1	-1.6	29.7	31.5*	-10.4	-2.4	409.1
CC(C)CC(NC(=O)C1CCC(=O)N1C(=O)OCc1ccccc1)C(=O)NC(Cc1ccccc1)C(N)=O (stereo not given)	-0.4	15.9	6.4	-3.9	-0.8	372.7
CN(C)C=Nc1ccc2nc3c(cc2c1)[nH]c1ccccc13	4.7	50.1*	6.9	-20.2	-0.9	174.7
COc1ccc(CNC(=O)CCC2N=C3c4ccccc4N=C(SCC(=O)NCC4CCCO4)N3C2=O)cc1 (stereo not given)	-1.0	4.7	3.9	4.0	-3.2	160.7
COc1ccc(/C=C2\SC(=S)N(CCC(=O)NC3C=CS(=O)(=O)C3)C2=O)cc1 (stereo not given)	-3.6	17.4	2.4	-14.7	11.7*	652.4
CC(C)[C@H](NC(=O)OC(C)(C)C)c1nnc(S(=O)(=O)Cc2c(F)cccc2Cl)o1	·	-2.6	41.3*	-19.2	·	353.6
CN1CCN(C(=O)c2cc3c(=O)n4ccccc4nc3s2)CC1	7.9*	19.3	0.7	11.8	-0.2	499.7
SMILES	VIM-2 inhibitor	SUMO HTRF inh	Fh CTSL1 inh	pCIP destab	IMP-1 inh	T cell modulator
Cc1cccc(C2c3[nH]c4ccccc4c3CCN2C(=O)c2cc(CC(C)C)nc(C)n2)n1 (stereo not given)	-2.3	-7.3	-1.8	1.9	-3.9	168.8
Cc1c(NC(=O)Nc2cccs2)cccc1[N+](=O)[O-]	0.8	-18.8	16.8*	-8.9	0.2	189.1
COCCNC(=O)CCc1nnc(Cc2ccc(-c3ccccc3)cc2)o1	1.5	16.4	-9.2	7.8	-0.7	249.0
NC(=O)N/N=C/c1ccc2cccc(OCc3ccccc3)c2n1	-2.2	57.5*	2.8	-9.2	-2.1	315.9
COc1cc(OC)c(OC)cc1CN1CCN(Cc2cccn2C)CC1	-0.8	-4.7	-0.6	5.2	-1.0	461.6
CC(=O)c1ccc(N2Cc3ccccc3/C2=N\C(=O)Nc2ccccc2)cc1	-3.2	11.1	1.6	-12.7	-2.6	232.3
COc1ccc2sc(-c3ccc(SC)cc3)c(-c3ccc(O)cc3)c2c1	·	·	·	·	·	180.2
CCCc1cc(=O)oc2c(C)c(OCC(=O)NCCN3CCOCC3)ccc12	2.7	6.6	0.4	-4.1	0.2	316.1
Cc1ccc(S(=O)(=O)Nc2nnc(CC(C)(C)C)s2)cc1	-3.7	2.2	-0.5	-1.6	-5.0	271.8
Cc1[nH]n(-c2ccccc2)c(=O)c1C(C[N+](=O)[O-])c1ccc(Br)cc1 (stereo not given)	-5.6	50.5	-1.4	-6.9	-4.2	174.8
CCNc1ccc(Br)cc(C(=O)/C=C/c2ccc3c(c2)OCO3)c1=O	-0.5	21.8	-1.3	-3.3	3.3	147.1
COc1cccc(NC(=O)CCc2nnc3ccc(N4CCN(c5cccc(OC)c5)CC4)nn23)c1	-4.0	3.9	1.2	3.5	-5.0	248.4
CCCn1c(N)c(C(=O)COC(=O)/C=C/c2ccc(OC(F)F)c(OC)c2)c(=O)[nH]c1=O	·	·	·	·	·	202.9
COc1cc(OC)c(OC)cc1/C=C1\Oc2cc(OCC(=O)N3Cc4ccccc4C[C@H]3C(=O)O)ccc2C1=O	11.9*	24.6	2.7	-114.9	3.4	237.0
CN(C)CCCN1C(=O)c2cccc3cccc(c23)C1=O	7.8*	27.5	3.7	-8.6	-4.1	370.1
O=C(Cc1ccccc1)c1ccccc1C(=O)N1CCCCC1	-1.3	-0.1	-5.0	-8.8	-1.7	281.1
COCC(C)n1c(SCC(=O)NC(=O)Cc2ccccc2)nc2ccccc2c1=O (stereo not given)	·	·	·	·	·	240.3
C=CCn1c(C)nnc1SCC(=O)Nc1oc(C)c2c(C)n[nH]c(=O)c12	·	·	17.7*	·	·	834.1
COC(=O)c1cc(S(=O)(=O)N2CCOCC2)c(Cl)cc1N1CCOCC1	-4.5	-7.1	0.5	-1.5	-5.4	381.4
Cc1ccc(O)c(Nc2nc(-c3ccccc3)nc3ccccc23)c1	-0.1	13.3	-4.6	-8.1	-2.2	172.3
O=C(c1cccn2c(=O)c3cc(Cl)ccc3nc12)N1CCOCC1	-3.9	52.2*	4.6	0.7	-7.9	214.2
Cc1c(OCC(=O)N2C[C@H]3C[C@@H](C2)c2cccc(=O)n2C3)ccc2c3c(c(=O)oc12)CCC3	11.7*	13.2	0.9	8.2	-1.8	523.0
COc1cc(/C=C/C(=O)CC(=O)/C=C/c2ccc(O)c(OC)c2)ccc1O	-1.2	42.6	0.5	-21.0	17.8*	0.0
CN(C)CCSc1nnc2[nH]c3ccccc3c2n1	10.2*	-4.3	-1.2	-0.9	-0.6	463.8
